The source made the active and inactive calls. No cut-off for these calls is given here.

The values below come from ChEMBL document CHEMBL3758106, “Antitumor Activity of Americanin A Isolated from the Seeds of Phytolacca americana by Regulating the ATM/ATR Signaling Pathway and the Skp2-p27 Axis in Human Colon Cancer Cells” (J Nat Prod, 2015).

Data set [1] relates to HCT-116. Briefly: Induction of morphological change in human HCT116 cells assessed as loss of contact with adjacent cells at 30 uM after 24 to 48 hrs by phase contrast microscopic analysis. The format is functional, cell-based. The gist of the method: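 HCT116 cells incubated with compound for 24 h, then viewed and photographed under phase-contrast microscopy; also examined at 48 h.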

The test system of the next data set is MRC5. Briefly: Cytotoxicity against human MRC5 cells after 24 to 72 hrs by SRB assay. It counts as cell-based. The essentials: (§1)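 Cells grown in 96-well plates (RPMI 1640; MRC-5 in MEM, 10% FBS, antibiotics) with compound […]; fixed in 10% TCA 30 min at 4 °C, stained 0.4% SRB in 1% acetic acid 1 h, dye dissolved in 10 mM Tris pH 10.0, A515 read; viability as % of solvent control, IC50 by nonlinear regression; mean of three independent experiments.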

A short description of data set [2]: Downregulation of ATM expression in human HCT116 cells at 30 uM after 1 hr by Western blot analysis. It counts as functional, cell-based. Conditions: HCT-116, TDE = time-dependent effect. The essentials:
(§2)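 HCT116 cells exposed for 1 h in complete medium; RIPA lysates quantified by BCA, equal protein separated on 8–13% SDS-PAGE, transferred to PVDF, probed with primary antibodies overnight at 4 °C and HRP secondaries, chemiluminescence read-out.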
For orientation: In western blotting, separated proteins are transferred to a membrane and probed.

Data set [3] can be described thus: Antiproliferative activity against human HCT116 cells assessed as cell viability after 24 hrs by SRB assay. The format is functional, cell-based. Particulars: HCT-116, 24 h. The gist of the method:
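HCT116 cells in 96-well plates exposed 24, 48 or 72 h; TCA fixation, 0.4% SRB staining, dye solubilised in 10 mM Tris pH 10.0, absorbance at 515 nm; viability relative to solvent-treated control.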

The nature of data set [4]: Downregulation of phosphorylated ATR expression in human HCT116 cells at 30 uM after 1 hr by Western blot analysis. The format is functional, cell-based. Conditions: HCT-116, TDE = time-dependent effect. The gist of the method: as §2
Data set [5] addresses S-phase kinase-associated protein 1/2 (Homo sapiens) (UniProt Q13309+P63208). Briefly: Inhibition of Skp2/Skp1 protein interaction in human HCT116 cells after 24 hrs by immunoprecipitation assay. The format is cell-based. Conditions: HCT-116. The essentials:
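Protein measured by Bradford. Equal protein incubated with Protein G sepharose and the capture antibody (anti-p53, anti-Cul-1 or anti-Skp2) overnight at 4 °C. Bead eluates boiled in Laemmli/2-mercaptoethanol and analysed by Western blot.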

The nature of data set [6]: Antiproliferative activity against p53-expressing human HCT116 cells assessed as cell viability after 72 hrs by SRB assay. The format is functional, cell-based. Particulars: HCT-116, 72 h. The essentials:
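p53 wild-type and p53-null HCT116 cells in 96-well plates treated 72 h; SRB assay (TCA fix, SRB stain, Tris pH 10.0 solubilisation, A515); viability vs solvent control, IC50 by nonlinear regression.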

A further data set has as its system SW480. Kind of data set: Antiproliferative activity against human SW480 cells after 24 to 72 hrs by SRB assay. The format is functional, cell-based. The essentials:
as §1
A general note: In SRB staining, fixed cells bind dye roughly in proportion to their protein.

Data set [7] deals with HCT-116. Kind of data set: Induction of cell cycle arrest in human HCT116 cells assessed as accumulation at S phase at 7.5 uM after 48 hrs by propidium iodide staining-based flow cytometric analysis in presence of RNase A (reference value: 16.2%). The format is functional. (A flow cytometer gives signals particle by particle.)
In data set [8] the test system is HCT-116. Briefly: Increase in Cul-1 expression in human HCT116 cells after 24 hrs by western blot analysis. It counts as functional, cell-based. The essentials: (§3)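 HCT116 cells exposed 24 h in complete medium; lysed in RIPA buffer (pH 8.0), protein by BCA, equal loads run on 8–13% SDS-PAGE, PVDF transfer, blocked in 5% BSA/TBST, primary antibodies overnight at 4 °C, HRP secondaries 2 h RT, ECL detection; β-actin as loading control.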

Data set [9] can be described thus: Downregulation of phosphorylated ATM expression in human HCT116 cells at 30 uM after 1 hr by Western blot analysis. It counts as functional, cell-based. Particulars: HCT-116, TDE = time-dependent effect. The gist of the method:
as §2

The test system of data set [10] is Mus musculus. Briefly: Downregulation of Ki-67 in human HCT116 cells xenografted in nude mouse at 5 to 10 mg/kg, ip administered 3 times per week measured on day 41 by […]. The format is functional, organism-based. Particulars: HCT-116. The essentials: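 Formalin-fixed, paraffin-embedded xenograft sections (mice dosed ip three times weekly) probed with antibodies, detected by LSAB/HRP, counterstained with H&E, imaged by inverted phase-contrast microscopy.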

Data set [11] has as its system Mus musculus. Kind of data set: Toxicity in nude mouse assessed as change in body weight at 5 to 10 mg/kg, ip administered 3 times per week measured on day 41. Particulars: in vivo. The format is organism-based. The gist of the method:
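Nude mice implanted s.c. in the flank with 2 × 10^6 HCT116 cells. Once tumors reached about 120 mm3, mice were randomized, six per group, to vehicle or compound at 5 or 10 mg/kg ip (200 μL) three times weekly; irinotecan 10 mg/kg ip once weekly as reference. Body weight recorded twice weekly to assess toxicity; study ended day 41.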

Data set [12] is described as follows: Upregulation of phosphorylated H2A.X expression at Ser139 in human HCT116 cells at 7.5 to 30 uM after 24 hrs by Western blot analysis. It counts as functional, cell-based. Conditions: HCT-116.
Data set [13] in a line: Decrease in Skp1 expression in human HCT116 cells at 7.5 to 30 uM after 24 hrs by western blot analysis. Conditions: HCT-116. It counts as functional, cell-based. The essentials:
as §3

The test system of data set [14] is HCT-116. Kind of data set: Induction of cell cycle arrest in human HCT116 cells assessed as accumulation at S phase at 7.5 uM after 24 hrs by propidium iodide staining-based flow cytometric analysis in presence of RNase A (reference value: 13.4%). The format is functional.
The subject of data set [15] is HCT-116. Briefly: Induction of cell cycle arrest in human HCT116 cells assessed as accumulation at G0/G1 phase at 15 uM after 24 hrs by propidium iodide staining-based flow cytometric analysis in presence of RNase A (reference value: 64.6%). The format is functional.
Data set [16] concerns HCT-116. Kind of data set: Induction of apoptosis in human HCT116 cells assessed as late apoptotic cells at 30 uM after 48 hrs by annexin V-FITC/propidium iodide staining-based flow cytometric analysis (reference value: 5.2%). The format is functional.
Data set [17] has as its system HCT-116. Kind of data set: Induction of cell cycle arrest in human HCT116 cells assessed as accumulation at S phase at 30 uM after 24 hrs by propidium iodide staining-based flow cytometric analysis in presence of RNase A (reference value: 13.4%). It counts as functional.
For data set [18], the system named is HCT-116. Briefly: Induction of apoptosis in human HCT116 cells assessed as cleaved caspase 8 level at 30 uM up to 24 hrs by Western blot analysis in presence of NAC. It counts as functional, cell-based.
For data set [19], the system named is HCT-116. Briefly: Induction of cell cycle arrest in human HCT116 cells assessed as accumulation at S phase at 15 uM after 24 hrs by propidium iodide staining-based flow cytometric analysis in presence of RNase A (reference value: 13.4%). The format is functional.
Data set [20] in a line: Antitumor activity against human HCT116 cells xenografted in nude mouse assessed as tumor growth inhibition at 10 mg/kg, ip administered 3 times per week measured on day 41. It counts as functional. Particulars: HCT-116, ip, 984 h, read-out: TGI. The gist of the method: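 Nude mice given 2 × 10^6 HCT116 cells subcutaneously in flank; at ~120 mm3 randomised, six per group; ip dosing in 200 μL, test agent 5 or 10 mg/kg three times weekly, irinotecan 10 mg/kg once weekly; tumour volume measured twice weekly to day 41; body weight tracked for toxicity.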

In data set [21] the test system is HCT-116. Kind of data set: Induction of cell cycle arrest in human HCT116 cells assessed as accumulation at G0/G1 phase at 30 uM after 48 hrs by propidium iodide staining-based flow cytometric analysis in presence of RNase A (reference value: 54.3%). The format is functional.

S-phase kinase-associated protein 1/2 (Homo sapiens), sequence (P63208 whole entry, looked up): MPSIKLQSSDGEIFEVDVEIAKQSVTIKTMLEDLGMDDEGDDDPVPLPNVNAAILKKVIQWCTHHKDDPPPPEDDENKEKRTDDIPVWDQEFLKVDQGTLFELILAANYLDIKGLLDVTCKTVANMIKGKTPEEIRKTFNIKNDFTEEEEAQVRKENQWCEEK
S-phase kinase-associated protein 1/2 (Homo sapiens), sequence (Q13309 whole entry, looked up): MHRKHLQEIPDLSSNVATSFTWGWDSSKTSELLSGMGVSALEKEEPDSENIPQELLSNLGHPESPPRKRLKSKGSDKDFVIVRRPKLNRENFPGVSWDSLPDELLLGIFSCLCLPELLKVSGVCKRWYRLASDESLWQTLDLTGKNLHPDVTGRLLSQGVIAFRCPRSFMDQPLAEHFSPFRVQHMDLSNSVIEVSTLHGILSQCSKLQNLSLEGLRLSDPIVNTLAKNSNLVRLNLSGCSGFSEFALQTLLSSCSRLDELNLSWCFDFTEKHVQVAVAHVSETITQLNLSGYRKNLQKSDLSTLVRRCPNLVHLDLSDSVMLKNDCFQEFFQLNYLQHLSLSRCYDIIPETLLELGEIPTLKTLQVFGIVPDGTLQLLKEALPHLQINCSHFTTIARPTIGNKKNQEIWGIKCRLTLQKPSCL

Usually IC50 stands for the point on the concentration scale where inhibition reaches its midpoint. Take `O=C/C=C/c1ccc2c(c1)O[C@@H](CO)[C@H](c1ccc(O)c(O)c1)O2` [AMERICANIN A]: the outcome (with HCT-116 [1]; with HCT-116 [8]; in the data set on Mus musculus [10]; in data set [12]; in data set [13]) was Active. In addition, the IC50 was greater than 100 µM in the data set on MRC5, 24.1 µM in [3], 8.3 µM in data set [6] and 27.4 µM in the data set on SW480. Also, the Activity result in data set [2] was “tde”; in [4], “tde”; with HCT-116 [7], 13.5%; in data set [9], “tde”; in the data set on Mus musculus [11], “Non-toxic”; with HCT-116 [14], 15.6%. Besides, the Activity with HCT-116 [15] was determined as 47.5%; in the data set on HCT-116 [16] it was 18.9%; in the data set on HCT-116 [17], 18.4%; in the data set on HCT-116 [19] it was 17.9%; with HCT-116 [21], 16.4%. Also, the inhibition entry in data set [5] is “inactive”. Also, the result in the data set with HCT-116 [18] was inactive. Moreover, the inhibition in vivo at 10 mg/kg in data set [20] was 55.7%.
